Assay results reported in ChEMBL document CHEMBL3232800, “Polyfluorinated bis-styrylbenzenes as amyloid-β plaque binding ligands” (Bioorg Med Chem, 2014).
Active and inactive are the calls of the source. The calls are words filed in the database; no cut-off is given here.

Key:
[1] = biological target: T1, Amyloid-beta precursor protein (Homo sapiens, UniProt P05067); experiment: Binding affinity to beta-amyloid plaque in Alzheimer's disease patient brain at 100 uM by fluorescence microscopic analysis
Summary of the method: (§1)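 Sections were stained for 10 min in darkness with compound diluted from 3 mM DMSO stocks to 1, 10 or 100 µM in 2:3 PBS/ethanol and sonicated 15 min. Tissue was paraffin sections of Braak IV human AD medial temporal cortex (8 µm), 14-month APP/PS1 mouse brain and age-matched controls. Sections were rinsed, then 0.1% NaOH in 80% ethanol for 2 min. Read by slide-scanner fluorescence with a DAPI cube (Ex 365, Em 445/50 nm) at constant settings; assessment was qualitative.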

[2] = biological target: T1, Amyloid-beta precursor protein; experiment: Binding affinity to beta-amyloid plaque in APP/PS1 transgenic mouse brain at 100 uM by fluorescence microscopic analysis; assay type: tissue-based; summary of the method: as §1
[3] = biological target: T1, Amyloid-beta precursor protein; experiment: Binding affinity to beta-amyloid plaque in Alzheimer's disease patient brain at 10 uM by fluorescence microscopic analysis; summary of the method: as §1
[4] = biological target: T1, Amyloid-beta precursor protein; experiment: Binding affinity to beta-amyloid plaque in APP/PS1 transgenic mouse brain at 1 uM by fluorescence microscopic analysis; assay type: tissue-based; summary of the method: as §1
[5] = biological target: T1, Amyloid-beta precursor protein; experiment: Binding affinity to fibrillar amyloid beta (1 to 40) (unknown origin) assessed as fluorescence intensity relative to Methoxy-X04
[6] = biological target: T1, Amyloid-beta precursor protein; experiment: Binding affinity to fibrillar amyloid beta (1 to 40) (unknown origin) assessed as fluorescence intensity relative to control
[7] = biological target: T1, Amyloid-beta precursor protein; experiment: Displacement of [3H]chrysamine G from fibrillar amyloid beta (1 to 40) (unknown origin) after 1 hr by liquid scintillation spectrophotometric analysis
Summary of the method: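 Competition binding was run at room temperature in 1 ml of 150 mM Tris-HCl, 20% ethanol, pH 7.0. Test compound ranged 30 µM to 30 pM (from 3 mM DMSO stocks, sonicated) against 5 nM [3H]chrysamine G and 50 nM synthetic Aβ1-40 fibrils. Nonspecific binding was taken with 1 µM Methoxy-X04.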

[8] = Partition coefficient, log P of the compound in methanol-water mixture by HPLC analysis; assay type: physicochemical
Summary of the method: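 Eluent A was 0.02 M Na2HPO4 phosphate buffer, pH 7.0, and eluent B was 0.25% octanol in methanol. Samples came from 0.5 mg/ml methanol stocks. Values above 7 are not reliably measured.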

Mus musculus [9] = experiment: Binding affinity to beta-amyloid plaque in APP/PS1 transgenic mouse brain at 30 umol/kg, iv after 1 day by fluorescence microscopic analysis; assay type: functional, organism-based
Summary of the method: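 APP/PS1 mice aged 12–14 months, with age-matched wildtype (n = 2 per compound), got an iv dose of 30 µmol/kg from a 0.05 M solution in 1:1 DMSO/Cremophor diluted with PBS to 200 µl. After one day they were perfused with 4% PFA and brains cryoprotected in sucrose/PFA. Brains were cut into 30 µm cryosections and imaged by the same fluorescence slide-scanner set-up.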

[10] = biological target: T1, Amyloid-beta precursor protein; experiment: Binding affinity to fibrillar amyloid beta (1 to 40) (unknown origin) at 1.92 mM by [19F]-NMR spectrometric analysis
[11] = biological target: T1, Amyloid-beta precursor protein; experiment: Binding affinity to beta-amyloid plaque in APP/PS1 transgenic mouse brain homogenate at 1.92 mM by [19F]-NMR spectrometric analysis; assay type: tissue-based
Mus musculus [12] = experiment: Binding affinity to beta-amyloid plaque in APP/PS1 transgenic mouse brain at 30 umol/kg, iv after 24 hrs by [19F]-NMR spectrometric analysis; assay type: functional, organism-based
[13] = methanol-water mixture, read-out: logP

T1 sequence (P05067 whole entry): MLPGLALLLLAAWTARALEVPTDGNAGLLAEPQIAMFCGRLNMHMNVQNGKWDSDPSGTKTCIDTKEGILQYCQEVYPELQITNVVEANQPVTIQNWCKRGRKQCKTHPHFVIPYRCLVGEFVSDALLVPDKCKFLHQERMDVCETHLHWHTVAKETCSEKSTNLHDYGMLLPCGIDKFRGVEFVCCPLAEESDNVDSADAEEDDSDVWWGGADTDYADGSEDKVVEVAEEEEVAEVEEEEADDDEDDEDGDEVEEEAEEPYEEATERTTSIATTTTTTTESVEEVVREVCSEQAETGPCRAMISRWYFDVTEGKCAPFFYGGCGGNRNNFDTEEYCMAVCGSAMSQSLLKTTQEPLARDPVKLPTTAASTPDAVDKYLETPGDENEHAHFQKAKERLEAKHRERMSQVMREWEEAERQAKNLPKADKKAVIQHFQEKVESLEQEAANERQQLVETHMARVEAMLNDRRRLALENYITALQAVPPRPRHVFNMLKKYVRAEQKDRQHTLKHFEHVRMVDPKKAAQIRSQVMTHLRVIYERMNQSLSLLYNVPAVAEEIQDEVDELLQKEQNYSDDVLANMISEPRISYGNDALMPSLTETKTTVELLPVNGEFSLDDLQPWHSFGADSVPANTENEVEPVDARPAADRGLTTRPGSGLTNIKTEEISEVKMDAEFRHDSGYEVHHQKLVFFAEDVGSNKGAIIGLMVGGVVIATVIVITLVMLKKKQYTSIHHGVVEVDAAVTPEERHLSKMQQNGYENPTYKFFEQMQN

Activity [1] | Activity [2] | Activity [3] | Activity [4] | RFU [5] | fold change (FC) [6] | Ki [7] [nM] | logP [8, 13] | Activity (Mus musculus [9]) | Activity [10] | Activity [11] | Activity (Mus musculus [12]) | logP ([8]; octanol/water) | SMILES
Active | Active | Active | Active | 38 | 17.8 | 84.5 | > 7 | Active | inactive | Active | inactive |  | Oc1ccc(/C=C/c2ccc(/C=C/c3ccc(O)cc3)c(OC(C(F)(F)F)(C(F)(F)F)C(F)(F)F)c2)cc1
Active | Active | Active | Active | 26 | 4.1 |  | 4.99 | Active |  |  |  |  | COc1cc(/C=C/c2ccc(CO)cc2)ccc1/C=C/c1ccc(CO)cc1
Active | Active | inactive | Active | 7 | 4.1 | 39.3 | 5.25 | Active |  |  |  |  | Oc1ccc(/C=C/c2ccc(/C=C/c3ccc(O)cc3)c(OCC(F)(F)F)c2)cc1
Active | Active | inactive | Active | 19 | 10.7 | 244 | 5.64 | Active |  |  |  |  | Oc1ccc(/C=C/c2ccc(/C=C/c3ccc(O)cc3)c(C(F)(F)F)c2)cc1
Active | Active | Active | Active | 1 | < 1 |  | > 7 | Active |  |  |  |  | COc1cc(/C=C/c2ccc(C(F)(F)F)cc2)ccc1/C=C/c1ccc(C(F)(F)F)cc1
Active | Active | Active | Active | 1 | < 1 |  | > 7 | Active |  |  |  |  | COc1cc(/C=C/c2ccc(C(F)(F)C(F)F)cc2)ccc1/C=C/c1ccc(C(F)(F)C(F)F)cc1
 |  | inactive | inactive | 2 | 4.3 | 56.4 | 5.79 | Active |  |  |  |  | Oc1ccc(/C=C/c2ccc(/C=C/c3ccc(O)cc3)c(OCCCC(F)(F)F)c2)cc1
Active | Active | Active | Active | 3 | < 1 |  | > 7 | Active |  |  |  |  | COc1cc(/C=C/c2ccc(OC(F)(F)F)cc2)ccc1/C=C/c1ccc(OC(F)(F)F)cc1
Active | Active | Active | Active | 100 | 9.8 | 24.2 |  | Active |  |  |  | 4.84 | COc1cc(/C=C/c2ccc(O)cc2)ccc1/C=C/c1ccc(O)cc1
Active | Active | Active | Active | 2 | 3.6 |  | 6.18 | Active |  |  |  |  | Oc1cc(/C=C/c2ccc(C(F)(F)F)cc2)ccc1/C=C/c1ccc(C(F)(F)F)cc1
Active | Active | inactive | Active | 4 | < 1 |  | > 7 | inactive |  |  |  |  | COc1cc(/C=C/c2ccc(OC)c(C(F)(F)F)c2)ccc1/C=C/c1ccc(OC)c(C(F)(F)F)c1
 |  | inactive | inactive |  |  |  | 5 | inactive |  |  |  |  | COc1cc(/C=C/c2ccc(O)cc2)c(OC)cc1/C=C/c1ccc(O)cc1
Active | Active | Active | Active |  |  |  | > 7 | Active |  |  |  |  | Oc1cc(/C=C/c2ccc(C(F)(F)C(F)F)cc2)ccc1/C=C/c1ccc(C(F)(F)C(F)F)cc1
Active | Active | Active | Active | 13 | 7.4 |  | > 7 | Active |  |  |  |  | Oc1cc(/C=C/c2ccc(OC(F)(F)F)cc2)ccc1/C=C/c1ccc(OC(F)(F)F)cc1
